Screens deposited in PubChem by The Scripps Research Institute Molecular Screening Center.
This is a sample that favours compounds with a hit; in the whole collection about 3.3% have one here.
LEDGF integ inh = blockers of LEDGF/p75-dependent integrase strand transfer – biochemical, TR-FRET, high throughput, primary screen; HIV-1 integrase (with human LEDGF/p75); TR-FRET IN-LEDGF/p75 DNA integration, Eu/Cy5; AID 743269, 2014; inhibition, % at 3.7 µM; hit rate 0.64% among 370,000;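 active = inhibition above the screen-wide mean plus 3 SD, cut at about 13% in these data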;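 also: signal is the Cy5 over europium emission ratio at 671 and 618 nm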
TDP2 inh = human TDP2 enzyme inhibitors, primary screen, biochemical, epi absorbance, recombinant enzyme | Tyrosyl-DNA phosphodiesterase 2 (Homo sapiens), O95551 | T5PNP hydrolysis, p-nitrophenol absorbance 415 nm | inhibition, % at 12.8 µM | hit rate 0.34% among 370,000;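 active = inhibition above the mean of all tested compounds plus 3 SD, set per campaign, cut at about 25% in these data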
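Test system: human TDP2 enzyme; Input: 120 nM TDP2 per well; Buffer or medium: Mg2+-containing Tris-HCl buffer, pH 7.5; Reagent: 5 mM T5PNP; Dosing: 12.8 µM single point, 1% DMSO; Incubation: reaction 2 h, 37 °C; Detection: p-Nitrophenol epi absorbance; Read-out: % inhibition relative to enzyme-containing and enzyme-free wells; Replicates: single well per compound.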
UHRF1 MBD2 ctr = UHRF1 methylated DNA binding inhibitors, primary screen, counter-screen for MBD2 inhibitor project, biochemical, TR-FRET, human UHRF1, single concentration; UHRF1 binding to methylated oligo; inhibition, % at 4.4 µM; hit rate 0.75% among 370,000; in the data active = inhibition above about 21%;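 also: UHRF1 SRA domain binding a hemimethylated CpG hairpin DNA probe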
MBD2 inh = inhibitors of MBD2 binding to methylated DNA, primary screen, biochemical, TR-FRET, DNA-binding domain, human; AID 686964, 2013; inhibition, % at 4.4 µM; MBD2 binding to methylated oligonucleotide; hit rate 0.31% among 370,000; in the data active = inhibition above about 13%
SIAE inh = human SIAE inhibitors, primary screen, biochemical, fluorescence polarization, FP-Rh probe, 1536-well HTS. SIAE FP-Rh probe binding. inhibition, % at 9.66 µM. hit rate 0.69% among 370,000. Sialate O-acetylesterase (Homo sapiens), Q9HAT2;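 active = inhibition above a cutoff: mean of compounds within the control limits plus 3 SD of those, cut at about 17% in these data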
Target sequence (Q9HAT2 whole entry, looked up): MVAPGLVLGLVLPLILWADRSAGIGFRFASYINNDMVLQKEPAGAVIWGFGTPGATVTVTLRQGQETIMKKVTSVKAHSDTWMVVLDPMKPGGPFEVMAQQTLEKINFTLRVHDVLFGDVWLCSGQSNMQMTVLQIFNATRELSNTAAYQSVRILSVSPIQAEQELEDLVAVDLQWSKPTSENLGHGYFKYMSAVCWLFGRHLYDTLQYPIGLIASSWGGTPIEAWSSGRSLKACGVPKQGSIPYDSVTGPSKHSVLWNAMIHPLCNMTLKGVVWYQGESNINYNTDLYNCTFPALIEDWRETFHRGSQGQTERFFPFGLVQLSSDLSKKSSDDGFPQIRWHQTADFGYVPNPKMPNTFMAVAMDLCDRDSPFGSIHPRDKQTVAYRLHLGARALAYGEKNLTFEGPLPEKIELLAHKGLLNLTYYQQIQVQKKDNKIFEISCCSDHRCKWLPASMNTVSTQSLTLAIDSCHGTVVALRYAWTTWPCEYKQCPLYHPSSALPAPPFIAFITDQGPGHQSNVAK
PRMT1 inh = PRMT1 methyltransferase inhibitors, primary screen, biochemical, fluorescence polarization; Protein arginine N-methyltransferase 1 (Homo sapiens), Q99873; inhibition, % at 2.79 µM; recombinant PRMT1, activity-based probe fluorescence polarization; hit rate 1.3% among 370,000;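 active = inhibition above about 21% made by adding two undisclosed values, limit read from the data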
PRMT1 confirm = PRMT1 methyltransferase inhibitors, confirmation, biochemical, fluorescence polarization, triplicate | hit rate 42% among 3,300 | shares compounds with PRMT1 inh | recombinant His-PRMT1, activity-based probe fluorescence polarization | inhibition, % at 2.79 µM | AID 687036, 2013;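 active = mean inhibition across replicates above the hit cutoff derived for the earlier primary screen, cut at about 22% in these data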
Numbers stand for hits; n = inactive; x = no result given.

SMILES	LEDGF integ inh	TDP2 inh	UHRF1 MBD2 ctr	MBD2 inh	SIAE inh	PRMT1 inh	PRMT1 confirm
O=C(OC12CCCN(C1)/C(=C/c1ccccc1)C2)c1cccc(F)c1 (stereo not given)	n	n	n	n	n	n	x
C=C(C)c1cccc(C(C)(C)NC(=O)Nc2ccc(C)cn2)c1	n	n	n	n	n	n	x
CC(=O)Nc1ccc(NC(=O)CSc2nccn2Cc2ccccc2)cc1	n	n	n	n	n	n	x
Cc1cc(C)nc(SCCc2ccncc2)n1	n	n	n	n	n	30	n
Cc1cccc(C)c1NC(=O)/C(=C/c1ccco1)c1ccccc1	n	n	n	n	n	26.0	n
Cc1ccc(S(=O)(=O)Nc2ccccn2)c(C)c1	n	n	n	n	n	n	x
Nc1ccc2c3c(cccc13)CC2	n	n	n	n	n	66.4	n
Cn1ncc2c(=S)nc(Cl)[nH]c21	n	n	n	n	n	31	n
CCn1c2ccccc2c2cc(NC(=O)CSc3nnc(-c4ccccc4)n3Cc3ccco3)ccc21	n	n	n	n	n	80	65
CN(C)c1ccc(NC(=S)NC(=O)/C=C/c2ccco2)cc1	n	n	n	n	n	27	n
COC(=O)Nc1ccc(SCC(=O)c2ccccc2)cc1	n	n	n	n	n	26	n
CCOC(=O)C1=C(C)NC(=S)NC1c1ccc(-c2ccc(Cl)cc2)o1 (stereo not given)	n	n	n	n	n	41.9	n
C/C=C\C=C\C(=O)N1CC2(CC(c3cccc(NC(=O)COc4ccc(Cl)cc4)c3)=NO2)C[C@H]1C(N)=O (stereo not given in full)	n	n	n	n	n	62.9	22.3
O=C(O)c1ccc(S(=O)(=O)Cc2ccccc2)cc1	n	n	n	n	n	24.9	n
Cc1nc2cc(C(=O)N3CCN(C(=O)OCc4ccccc4)CC3)ccc2n1C1CCCC1	n	n	n	n	n	n	x
CCc1cc2c(=O)n(Cc3ccco3)c(SCC(=O)NCC3CCCO3)nc2s1 (stereo not given)	n	n	n	n	n	n	x
O=C(O)c1cccc(N2C(=O)C=CC2=O)c1	n	n	n	n	n	59.2	84.3
COC(=O)[C@H]1C[C@]2(C/C=C(\C)CCC=C(C)C)c3ccccc3N[C@H]2N1	n	n	n	n	n	n	x
Fc1cccc(Cl)c1C1Nc2cccc3cccc(c23)N1	n	n	n	n	n	33.1	27.0
CN(C)c1ccc(/C=N\NC(=S)SCN2C(=O)C3CCC(C)(C2=O)C3(C)C)cc1 (stereo not given)	n	n	n	n	n	43.5	n
O=C(CN1CCN(c2nc(-c3ccccc3)cs2)CC1)Nc1ccc(F)cc1F	n	n	n	n	n	n	x
Cc1ccc(NC(=O)CN2CCN(c3nc(-c4ccccc4)cs3)CC2)cc1C	n	n	n	n	n	n	x
Cc1ccc(NC(=S)Nc2cccc3ccccc23)cc1	n	n	n	n	n	n	x
CCCC(C(=O)NCC1CCCO1)N(C(=O)CNS(=O)(=O)c1ccccc1)c1ccc(F)cc1 (stereo not given)	n	n	n	n	n	n	x
